Shown are actives, neighbours in structure and some others; about 3.2% of the full set was active somewhere.
Apaf1 inhib: inhibitors of human Apaf-1 apoptosome, primary screen, biochemical, DEVD-Rh110 fluorescence, uHTS | reconstituted apoptosome caspase-3 activity | inhibition, % at 20 µM | 330,000 compounds, 0.71% hits | AID 489030, 2010; active = inhibition of at least 40% at 20 µM;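 also: plate controls were DMSO wells for no effect and DEVD-CHO caspase inhibitor wells for full effect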
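System: Apoptosome proteins | Medium: Hepes pH 7.5 with detergent and BSA | Also added: Cytochrome c trigger plus (Z-DEVD)2-Rh110 caspase-3 substrate | Incubation: 30 min compound preincubation, 50 min activation, room temperature | Detection: Rhodamine 110 fluorescence at Ex 480/Em 540 nm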
MEKK2mut PB1 HTS: MEK5 binding signal on mutant MEKK2 PB1, primary screen, biochemical, multiplex bead flow cytometry, Alexa488-MEK5. Alexa488-MEK5 binding to MEKK2 mutant. percent response, % at 10 µM. 290,000 compounds, 0.35% hits. AID 1530, 2009; in the data active = percent response above about 24%, passing the limit was not always enough
MEKK3 PB1 HTS: modulators of MEKK3-MEK5 PB1 binding, primary screen, biochemical, wildtype MEKK3, multiplex bead flow cytometry, Alexa488-MEK5; AID 1529, 2009; Mitogen-activated protein kinase kinase kinase 3 (Homo sapiens), Q99759; bead-based flow cytometry, Alexa488-MEK5 binding to MEKK3; actives lie on both sides; 0 = blocked by unlabeled MEK5, 100 = vehicle; binding response (% of control), % at 10 µM; 290,000 compounds, 1.4% hits;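 active = binding response more than 3 SD above or below the average of its plate-row segment, actives on both sides; inconclusive = wells at one plate position flagged as instrument error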;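 also: Alexa488 bead fluorescence after subtracting the streptavidin-only scavenger bead signal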
MEKK2wt PB1 HTS: modulators of MEK5 binding to wildtype MEKK2, primary screen, biochemical, multiplex bead flow cytometry, Alexa488-MEK5; Mitogen-activated protein kinase kinase kinase 2 (Homo sapiens), Q9Y2U5; Alexa488-MEK5 binding to MEKK2 WT; actives lie on both sides; binding response (% of control), % at 10 µM; 290,000 compounds, 1.1% hits; AID 1531, 2009; in the data active = binding response below about 67% or above about 130%; inconclusive = no clear call, values can overlap the other calls; inactive = in between
DSG3 Ab inh: inhibitors of pemphigus antibody binding to DSG3, primary screen, biochemical, bead-based, flow cytometry, scFv-GFP; Desmoglein-3 (Homo sapiens), P32926; DSG3-coupled beads, scFv-anti-DSG3-GFP binding; hits give low values; binding (percent of control), % at 10 µM; 310,000 compounds, 0.48% hits; AID 588358, 2011;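 active = binding more than 3 SD below its plate's average and above zero; inconclusive = below that plate limit but binding exactly zero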;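 also: hits lower antibody fragment binding to DSG3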
Target sequence (P32926 whole entry, looked up, the tested form may be a part): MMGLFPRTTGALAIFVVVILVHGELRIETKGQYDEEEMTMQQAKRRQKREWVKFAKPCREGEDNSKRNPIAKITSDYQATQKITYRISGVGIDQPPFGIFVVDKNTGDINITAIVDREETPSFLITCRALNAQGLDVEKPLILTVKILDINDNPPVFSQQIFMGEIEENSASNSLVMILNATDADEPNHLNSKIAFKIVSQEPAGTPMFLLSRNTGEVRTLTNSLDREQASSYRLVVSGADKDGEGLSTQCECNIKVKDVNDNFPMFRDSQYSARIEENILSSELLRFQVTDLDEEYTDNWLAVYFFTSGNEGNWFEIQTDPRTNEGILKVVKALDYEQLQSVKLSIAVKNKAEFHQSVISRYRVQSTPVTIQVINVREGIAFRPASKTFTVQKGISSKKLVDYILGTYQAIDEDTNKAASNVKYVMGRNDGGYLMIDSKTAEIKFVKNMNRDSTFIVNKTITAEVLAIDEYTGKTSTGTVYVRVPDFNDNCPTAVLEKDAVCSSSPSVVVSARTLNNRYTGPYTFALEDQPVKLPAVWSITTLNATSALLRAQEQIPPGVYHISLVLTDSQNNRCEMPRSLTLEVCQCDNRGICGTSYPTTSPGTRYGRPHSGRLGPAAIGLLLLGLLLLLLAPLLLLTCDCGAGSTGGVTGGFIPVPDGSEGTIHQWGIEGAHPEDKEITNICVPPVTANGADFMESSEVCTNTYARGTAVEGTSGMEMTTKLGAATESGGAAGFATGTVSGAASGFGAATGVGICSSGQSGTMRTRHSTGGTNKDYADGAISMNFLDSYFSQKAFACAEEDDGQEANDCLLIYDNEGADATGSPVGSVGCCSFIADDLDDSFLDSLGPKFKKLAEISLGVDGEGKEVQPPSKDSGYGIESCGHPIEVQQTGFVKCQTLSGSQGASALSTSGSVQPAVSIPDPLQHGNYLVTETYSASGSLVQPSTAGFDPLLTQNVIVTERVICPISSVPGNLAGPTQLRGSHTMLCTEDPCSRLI
UBC13 polyUb: UBC13 polyubiquitin chain formation inhibitors, primary screen, biochemical, TR-FRET, uHTS. Ubiquitin-conjugating enzyme E2 N (Homo sapiens), P61088. inhibition, % at 20 µM. 330,000 compounds, 0.47% hits; in the data active = inhibition above about 45%, passing the limit was not always enough; inconclusive = no clear call, values can overlap the other calls
Starred values were filed as active, the others as inactive; ? = inconclusive; . = no result given; [ ] = dose if it differs, or a comment.

SMILES	Apaf1 inhib	MEKK2mut PB1 HTS	MEKK3 PB1 HTS	MEKK2wt PB1 HTS	DSG3 Ab inh	UBC13 polyUb
O=C(NCCCN1CCOCC1)c1cc2nc(-c3ccco3)cc(C(F)(F)F)n2n1	2.1	-1.0	98.0	95.0	33.4*	-0.7
Cc1noc(C)c1C(=O)OC(C)C(=O)c1ccc(C(C)(C)C)cc1 (stereo not drawn)	.	.	.	.	100.1	.
COc1cccc(N2CCN(S(=O)(=O)c3ccc4c(c3)N(C(C)=O)CCO4)CC2)c1	12.4	4.0	99.0	101.0	104.7	-3.4
CCO/C=C1\C(=O)N(c2ccccc2)C(=O)c2ccccc21	1.6	1.0	94.0	92.0	119.3	3.8
O=C(Cn1ncc2c([nH]c3ccccc32)c1=O)N1CCN(c2ccccn2)CC1	13.5	-2.0	100.0	101.0	-6.6*	-9.5
Cn1cc(CN2CCC(n3nccc3NC(=O)c3ccccc3Cl)CC2)c2ccccc21	19.1	19.0	103.0	155.0*	100.8	6.2
COc1ccc(CN2C(=O)C(CC(=O)NCC3CCCCC3)CC(C(=O)N3CCOCC3)=C2C)cc1 (stereo not drawn)	.	.	.	.	104.7	.
CC1CCN(S(=O)(=O)c2cn(CC(=O)Nc3cccc(C#N)c3)cn2)CC1	-9.9	-3.0	95.0	94.0	.	16.9
CCN(CC)C1CCN(C(=O)c2ccc(OC3CCN(Cc4ccccn4)CC3)cc2)C1 (stereo not drawn)	3.3	-3.0	98.0	92.0	98.9	-5.3
COc1ccc(CC(=O)Nc2cccc(-c3csc(C)n3)c2)cc1	1.5	5.0	105.0	104.0	-20.2*	-0.6
COC(=O)c1ccc(=O)c2nc3/c(=C/O)c(O)cc(=O)c3[nH]c12	.	2.0	86.0	89.0	50.3*	.
C/C(=N/NC(=O)c1cccs1)c1c(C)[nH]n(-c2nc3ccccc3s2)c1=O	-5.4	-1.0	139.0*	100.0	105.7	-3.6
NC(=O)c1ccc(NC(=O)c2ccc3c(c2)CCN3S(=O)(=O)c2ccccc2)cc1	-1.0	2.0	101.0	103.0	10.1*	8.7
C/C(=N\NC(=O)c1cccc2ccccc12)c1ccccn1	4.7	-3.0	101.0	100.0	114.7	-13.7
Fc1cccc(CN2CCN(Cc3nc(-c4cnccn4)no3)CC2)c1	-14.1	0.0	105.0	94.0	-16.5*	15.1
C[C@]12C=CC(=O)C=C1CC[C@@H]1C2=CC[C@]2(C)[C@@H](C(=O)CN3CCN(c4cc(N5CCCC5)nc(N5CCCC5)n4)CC3)CC[C@@H]12	86.7*	5.0	107.0	117.0	.	-22.3
Cc1noc(C)c1CSCC(=O)Nc1cc(S(=O)(=O)N2CCCCC2)ccc1OC(C)C	14.7	.	.	.	100.0	-13.1
O=C(Cc1cccs1)Nc1ccc(NC(=O)c2ccco2)cc1	-4.6	-1.0	107.0	105.0	-21.0*	7.3
CCN(CC)CCNC(=O)c1ccc(NC(=O)/C=C/c2ccc3ccccc3n2)cc1	20.5	11.0	87.0	0.0*	100.7	13.8
COc1cc(/C=N/NC(=S)NCC2CCCO2)cc(OC)c1OC (stereo not drawn)	-12.3	-20.0	87.0	85.0	84.4*	-14.3
Cc1cc(C)n(CCCN2CCC(C(=O)Nc3cccc(-c4cccc(F)c4)c3)CC2)n1	29.6	25.0*	109.0	158.0*	113.3	18.5
CCCc1nc2nc(C)c(NS(=O)(=O)c3ccc(C)c(C)c3)c(=O)n2[nH]1	.	.	.	.	103.5	.
CC(C)(C)c1ccc(S(=O)(=O)NCC(=O)N2CCCC2)cc1	-0.1	3.0	103.0	100.0	96.4	-8.8
COc1ccc(CCNCCC(c2ccccc2)c2ccccc2)cc1OC	.	.	.	.	101.2	.
CCOC(=O)Cc1csc(-n2sc3ccccc3c2=O)n1	6.3	5.0	110.0	106.0	43.9*	?
SMILES	Apaf1 inhib	MEKK2mut PB1 HTS	MEKK3 PB1 HTS	MEKK2wt PB1 HTS	DSG3 Ab inh	UBC13 polyUb
C=CCOc1ccc(CN(C)CC(O)COc2cccc3ccccc23)cc1 (stereo not drawn)	22.9	14.0	107.0	142.0*	126.4	11.6
COc1ccc(C(=O)NCc2nnc(SCC(=O)Nc3nc4ccccc4s3)o2)cc1	13.0	-2.0	94.0	92.0	85.0*	1.6
COC(=O)Nc1ccc(SCC(=O)c2cccc([N+](=O)[O-])c2)cc1	6.5	0.0	101.0	100.0	99.4	2.4
CC(C)c1ccc(N(CC(=O)NC2CCCCC2)C(=O)CCC(=O)Nc2ccccn2)cc1	20.1	-1.0	104.0	99.0	62.2*	-1.3
CCCC1=Nc2cc(C(=O)NCCCOC(C)C)ccc2Sc2ccccc21	25.1	2.0	106.0	100.0	.	-2.3
O=C(/C=C/c1cccc(O)c1)c1ccc(N2CCOCC2)cc1	-22.0	-15.0	85.0	-4.0*	86.0	4.0
CCn1c(=O)c([N+](=O)[O-])c(NCCc2ccccc2)c2ccccc21	4.3	6.0	111.0	117.0	116.7	4.4
COc1ccccc1/C=C/CN1CCCC(CO)(Cc2cccc(Cl)c2)C1 (stereo not drawn)	7.3	60.0*	111.0	190.0*	.	6.8
Cc1cccc2nc(-c3cccnc3)c(NCCC(C)C)n12	11.5	2.0	95.0	-11.0*	96.8	19.6
O=C(CCNC(=O)N1CC(=O)Nc2ccccc21)NCc1ccccc1	.	.	.	.	94.9	.
CC1OC(Nc2ccc(N=Nc3ccccc3)cc2)C(O)C(O)C1O (stereo not drawn)	7.1	-4.0	103.0	97.0	99.4	-36.1
CCOc1ccc(N(Cc2cc3ccc(C)cc3[nH]c2=O)S(=O)(=O)c2ccccc2)cc1	14.1	-7.0	97.0	94.0	108.5	1.7
CCC1(CC)CNC(=O)NC1	.	.	.	.	110.9	.
O=C(CN1C(=O)c2cccc3cccc1c23)N1CCN(c2ccc(F)cc2)CC1	2.0	2.0	106.0	107.0	46.5	13.2
Nc1cc(N2CCCC2)c(Cl)cc1[N+](=O)[O-]	42.6*	-1.0	100.0	99.0	102.4	-15.5
CCN(C[C@H]1N[C@@](CC)(C(=O)OC)[C@H]2C(=O)N(C)C(=O)[C@@H]12)C(=O)c1ccccc1	-6.8	.	.	.	97.1	-3.0
CC1(c2ccc(NC(=O)c3ccccc3F)cc2)CC1(Cl)Cl (stereo not drawn)	11.1	2.0	107.0	109.0	102.0	8.1

Assay outcomes: PubChem, several laboratories
